Laboratory results taken from article PMC3428850 (Molecular cancer therapeutics, 2012).
Values joined by “and” are separate entries in the source; they are usually repeats but may differ in a detail not shown here. Identical values can stand only once. Like-named read-outs stand apart in the source and are kept apart here.

Legend:
[1] = tested on: SW620 xenografts; assay: anti-tumour efficacy study, SW620 xenografts; format: in vivo, mice
Method in brief: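 Female athymic CD1-nu/nu mice with s.c. SW620, n = 5/group, treated once tumours were palpable (~5 × 5 mm, day 8-10). Controls: saline i.p. daily. Test compound 10 mg/kg i.p. for 5 days. Etoposide phosphate 11.35 mg/kg i.p. (10 mg/kg etoposide) daily × 5. Combination: test compound i.p. once or twice daily × 5, first dose just before etoposide. Caliper volume a²×b/2; median RTV (day 0 = 1); time to RTV4.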

[2] = tested on: T47D cells; assay: clonogenic survival assay; format: cell-based, human
Method in brief: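 Cells in RPMI 1640/10% FBS were exposed in 6-well plates for 16 h to etoposide or doxorubicin with or without test compound (1 μM), or to test compound alone. Cells then harvested and reseeded in drug-free medium. Colonies stained with crystal violet after 10-14 days and counted automatically. Fold enhancement = survival with cytotoxic alone / survival with cytotoxic + 1 μM test compound. Means ± SD, n = 3.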

[3] = solubility; format: physicochemical; settings: compared with NU7441
[4] = tested on: PI-3K; assay: PI-3K-dependent AKT phosphorylation; format: cell-based, human; settings: read-out: IC50 PI-3K-mediated AKT phosphorylation; MCF7 cells, IGF-1 stimulated
Method in brief: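 MCF7 cells in RPMI 1640/10% FBS. Exposed to a concentration range of test compound for 1 h, then 50 ng/ml IGF-1 for 30 min. Western blot of AKT Ser473 relative to total AKT. Rise above unstimulated baseline in treated cells expressed as % of the rise in control cells. Mean of three independent experiments fitted to a sigmoidal dose-response curve for IC50.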

[5] = plasma pharmacokinetics following different routes of administration; format: in vivo, Balb C mice; settings: for CL: mice
Method in brief: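 Female Balb C mice given test compound at 10 mg/kg i.v., i.p. or p.o. Vehicle: equimolar phosphoric acid in sterile saline, final pH 5. Plasma sampled at 5-360 min, 3 mice per time point. Plasma levels by LC-MS/MS. PK parameters calculated from mean values.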

[6] = format: in vivo, mice; settings: for concentration at 60 min / concentration at 120 min: female, CD1-nu/nu (athymic), mouse, intravenous, 12.5 mg/kg
Method in brief: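 Female athymic CD1-nu/nu mice kept in SPF isolators, bearing MCF7 or SW620 xenografts (650 mm³). Test compound 12.5 mg/kg i.v. in equimolar phosphoric acid/saline, pH 5. Tumours homogenised in PBS (1:3 w/v) on ice. Plasma and tumour concentrations by LC-MS/MS. Means ± SD of 3 mice per time point.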

[7] = target: PI-3K δ (Homo sapiens, UniProt O00329); assay: cell-free assay, PI-3K isoforms; format: biochemical; settings: Supplementary Figure 1
[8] = tested on: PI-3K; assay: PI-3K-dependent AKT phosphorylation; format: cell-based, human; settings: SW620 cells
[9] = tested on: V3 cells; assay: clonogenic survival assay, DNA-PKcs-deficient cells; format: cell-based, Chinese hamster
Method in brief: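 Chinese hamster ovary V3 cells (DNA-PKcs-deficient) and V3-YAC cells (human DNA-PKcs on YAC; kept under G-418 500 μg/ml) in RPMI 1640/10% FBS. Etoposide alone or with 1 μM test compound, or test compound alone, for 16 h. Reseeded drug-free. Crystal violet colony counts after 10-14 days. Fold enhancement as survival ratio. Means ± SD of 3 independent experiments.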

[10] = tested on: SW620 cells; assay: cell growth inhibition, SRB assay, 5-day continuous exposure; format: cell-based, human
[11] = tested on: SW620 cells; assay: clonogenic survival assay; format: cell-based, human
[12] = tested on: MCF7 xenografts; assay: anti-tumour efficacy study, MCF7 xenografts; format: in vivo; settings: MCF7 tumour-bearing mice
[13] = tested on: M059-Fus-1 cells; assay: clonogenic survival assay, DNA-PKcs-proficient cells; format: cell-based, human
Method in brief: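 Human glioblastoma M059J cells (DNA-PKcs-deficient) and M059-Fus-1 cells (chromosome 8 transfected; G-418 200 μg/ml) in DMEM/10% FBS. Etoposide or doxorubicin alone or with 1 μM test compound, or test compound alone, for 16 h. Reseeded drug-free. Crystal violet colony counts after 10-14 days. Fold enhancement as survival ratio. Means ± SD, n = 3.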

[14] = tested on: MCF7 cells; assay: cell growth inhibition, SRB assay, 5-day continuous exposure; format: cell-based, human
Method in brief: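 Human cancer cells in RPMI 1640 with 10% FBS, penicillin/streptomycin, at 37 °C and 5% CO2. Test compound (10 mM DMSO stock) given by continuous exposure for 5 days. Growth measured by SRB assay. […] Means ± SD of 3 independent experiments.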

[15] = target: DNA-PK (Homo sapiens, UniProt P78527); assay: DNA-PK ex vivo pharmacodynamic assay, p53 peptide; design: species or system mice; settings: SW-620, mouse, iv, read-out: inhibition of DNA-PK activity ex vivo in tumour
Method in brief: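 SW620 s.c. xenografts in female athymic CD1-nu/nu mice. Test compound 2.5 or 25 mg/kg i.v. (vehicle equimolar phosphoric acid, pH 5) or vehicle alone. Killed after 1 or 4 h. Tumours excised and homogenised. DNA-PK activity by ELISA of DNA-PK-dependent p53 peptide (Ser15) phosphorylation in homogenates. 3 mice per time point, mean ± SD.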

[16] = female, Balb C, mouse, ip, 10 mg/kg
[17] = female, Balb C, mouse, iv, 10 mg/kg
[18] = female, Balb C, mouse, po, 10 mg/kg

Chain of PI-3K δ (O00329 whole entry, species assumed, canonical isoform): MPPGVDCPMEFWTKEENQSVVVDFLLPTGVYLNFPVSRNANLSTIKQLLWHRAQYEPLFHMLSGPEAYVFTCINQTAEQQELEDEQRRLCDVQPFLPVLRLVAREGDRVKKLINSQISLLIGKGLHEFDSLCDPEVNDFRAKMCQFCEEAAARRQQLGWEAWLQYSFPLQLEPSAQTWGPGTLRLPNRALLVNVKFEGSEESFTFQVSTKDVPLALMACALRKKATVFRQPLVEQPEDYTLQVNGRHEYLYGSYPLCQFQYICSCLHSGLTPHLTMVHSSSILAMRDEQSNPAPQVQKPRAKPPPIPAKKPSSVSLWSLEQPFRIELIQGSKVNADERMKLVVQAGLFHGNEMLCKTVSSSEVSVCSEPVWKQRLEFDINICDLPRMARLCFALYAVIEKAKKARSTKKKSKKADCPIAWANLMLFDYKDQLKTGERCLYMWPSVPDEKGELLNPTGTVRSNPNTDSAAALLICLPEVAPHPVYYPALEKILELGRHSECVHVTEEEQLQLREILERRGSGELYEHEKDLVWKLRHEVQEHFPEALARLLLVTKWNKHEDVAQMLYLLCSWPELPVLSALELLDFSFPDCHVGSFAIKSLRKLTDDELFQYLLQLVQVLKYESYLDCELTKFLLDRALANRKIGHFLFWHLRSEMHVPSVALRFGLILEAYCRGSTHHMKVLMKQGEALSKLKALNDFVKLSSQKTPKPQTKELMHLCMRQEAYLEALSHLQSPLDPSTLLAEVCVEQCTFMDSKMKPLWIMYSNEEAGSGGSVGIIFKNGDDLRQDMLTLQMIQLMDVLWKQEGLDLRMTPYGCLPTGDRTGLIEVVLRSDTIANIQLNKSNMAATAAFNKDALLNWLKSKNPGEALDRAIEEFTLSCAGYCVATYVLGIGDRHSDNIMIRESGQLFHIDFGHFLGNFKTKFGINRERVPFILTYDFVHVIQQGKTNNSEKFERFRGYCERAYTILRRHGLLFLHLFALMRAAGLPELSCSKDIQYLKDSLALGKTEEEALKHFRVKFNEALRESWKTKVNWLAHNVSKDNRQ
Chain of PI-3K δ (P27986 whole entry partner, species assumed, canonical isoform): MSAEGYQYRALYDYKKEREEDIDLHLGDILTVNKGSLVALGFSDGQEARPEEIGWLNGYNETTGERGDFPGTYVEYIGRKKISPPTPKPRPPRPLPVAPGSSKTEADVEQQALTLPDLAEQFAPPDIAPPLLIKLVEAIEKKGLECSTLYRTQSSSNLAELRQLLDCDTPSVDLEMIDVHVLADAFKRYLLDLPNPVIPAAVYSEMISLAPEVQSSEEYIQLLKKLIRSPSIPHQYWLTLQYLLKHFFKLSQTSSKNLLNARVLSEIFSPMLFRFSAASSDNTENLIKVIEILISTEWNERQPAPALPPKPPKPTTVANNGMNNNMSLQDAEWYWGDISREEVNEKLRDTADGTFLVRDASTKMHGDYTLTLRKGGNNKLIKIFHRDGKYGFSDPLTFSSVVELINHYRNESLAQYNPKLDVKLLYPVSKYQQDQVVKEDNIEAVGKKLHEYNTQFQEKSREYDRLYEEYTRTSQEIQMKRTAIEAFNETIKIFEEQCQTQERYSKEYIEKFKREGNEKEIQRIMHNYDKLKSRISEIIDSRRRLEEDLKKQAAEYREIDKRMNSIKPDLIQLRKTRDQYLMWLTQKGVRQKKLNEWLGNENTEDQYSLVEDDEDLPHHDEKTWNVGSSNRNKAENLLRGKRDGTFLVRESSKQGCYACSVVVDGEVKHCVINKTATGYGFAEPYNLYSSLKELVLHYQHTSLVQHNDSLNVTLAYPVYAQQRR

For `CCN1CCN(CC(=O)Nc2ccc(-c3cccc4c(=O)cc(N5CCOCC5)oc34)c3sc4ccccc4c23)CC1` [KU-0060648, 2-(4-ethylpiperazin-1-yl)-N-(4-(2-morpholino-4-oxo-4H-chromen-8-yl)dibenzo[b,d]thiophen-1-yl)acetamide], the “maximum body weight loss” value ([1]; SW620 tumour-bearing mice) was “no body weight loss”, the “fold increase of etoposide-induced tumour growth delay” value ([1]; in both SW620 and MCF7 xenografts) was “up to 4.5 fold” and the “Fold enhancement of doxorubicin cytotoxicity (survival cytotoxic alone/survival cytotoxic + 1 μM KU-0060648)” value ([2]; 100 nM doxorubicin, 16 hr) was 58±35 fold. For the same compound, the “overall cell survival (clonogenic)” value ([2]; 1 μM, 16 hr exposure, single agent) was no less than 80%, the fold greater solubility [3] was greater than 500 fold and the IC50 [4] was 39 nM and 40 nM. It also gave a CL ([5]; 10 mg/kg i.p) of 54 mL/min/kg, a CL ([5]; 10 mg/kg p.o) of 35 mL/min/kg and an AUC(0-inf) [5, 16] of 3150 ng·h/mL. The Cmax [5, 16] was 900 ng/mL, the Tmax [5, 16] was 0.5 h and the bioavailability [5, 16] was 78%. For the same compound, the half-life [5, 16] was 1.77 h, the AUC(0-inf) [5, 17] was 4030 ng·h/mL and the Cmax [5, 17] was 1900 ng/mL. The Tmax [5, 17] was 0.0833 h, the clearance [5, 17] was 41 mL/min/kg and the half-life [5, 17] was 1.7 h. It also gave an AUC(0-inf) [5, 18] of 4780 ng·h/mL, a Cmax [5, 18] of 900 ng/mL and a Tmax [5, 18] of 2 h. The bioavailability [5, 18] was 119%, the half-life [5, 18] was 2.37 h and the “concentration maintained in the tumour” value ([6]; SW620 xenografts, 12.5 mg/kg i.v., for at least 4 hours) was “over 1 μM”. The concentration at 60 min ([6]; plasma) was 2100 ± 500 nM, the concentration at 120 min ([6]; plasma) was 700 ± 200 nM and the concentration at 60 min ([6]; tumour (SW620 xenograft)) was 4900 ± 300 nM. The concentration at 120 min ([6]; tumour (SW620 xenograft)) was 2900 ± 400 nM, the “potency rank among the four PI-3K isoforms” value [7] was “greatest potency” and the “inhibition of AKT phosphorylation” value ([8]; at 10 μM) was 42%. For the same compound, the IC50 ([8]; read-out: IC50 PI-3K-mediated AKT phosphorylation, IGF-1 stimulated) was greater than 10000 nM, the “fold enhancement of etoposide cytotoxicity” value ([9]; V3, 1 μM KU-0060648, 16 hours) was 2.5 fold and the “reduction in cell viability, compound alone” value ([9]; V3, 1 μM, 16 hours) was less than 15%. For the same compound, the GI50 ([10]; Homo sapiens, SW-620, 120 h) was 950 nM, the “inhibition of cell growth” value ([10]; SW620, 1 μM, 5 days, 1 µM) was > 50% and 50% and the “Fold enhancement of doxorubicin cytotoxicity (survival cytotoxic alone/survival cytotoxic + 1 μM KU-0060648)” value ([11]; SW620, 100 nM doxorubicin, 16 hr) was 12 fold and 12±8 fold. For the same compound, the “overall cell survival (clonogenic)” value ([11]; SW620, 1 μM, 16 hr exposure, single agent) was no less than 80%, the “maximum body weight loss” value [12] was 3% and the “fold enhancement of etoposide cytotoxicity” value ([13]; M059-Fus-1, 1 μM KU-0060648, 16 hours) was 4 fold. For the same compound, the “fold enhancement of doxorubicin cytotoxicity” value ([13]; M059-Fus-1, 1 μM KU-0060648, depending on the doxorubicin concentration) was “up to 32 fold”, the “reduction in cell viability, compound alone” value ([13]; M059-Fus-1, 1 μM, 16 hours) was less than 5% and the GI50 ([14]; Homo sapiens, MCF7, 120 h) was 270 nM. For the same compound, the “total cell growth over 5 days, of DMSO treated controls” value ([14]; MCF7, 1 μM) was 4%, the “inhibition of cell growth” value ([14]; MCF7, 1 μM, 5 days, 1 µM) was > 95% and > 50% and the inhibition at 25 mg/kg [15] was roughly 100%.
